Source: ChEMBL document CHEMBL4513216, “Probing the Open Global Health Chemical Diversity Library for Multistage-Active Starting Points for Next-Generation Antimalarials” (ACS Infect Dis, 2020)

Assay: Toxicity liver stage against HepG2, at 10uM
Type: cell-based
Set-up: test concentration 10 uM, cell line HepG2-A16-CD81EGFP
Settings: human, HepG2-A16-CD81EGFP cells; read-out: INHIBITION
Method in brief: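 Uninfected HepG2-A16-CD81EGFP cells, 3 × 10^3 per well, 1536-well, plated on prespotted compound at 10 μM final, parasite-free screening media added to match infected plates; puromycin 10 μM positive, DMSO 0.5% negative; run in parallel with 48 h PbLuc assay at 37 °C, 5% CO2; viability by CellTiter-Glo luminescence, normalized to controls.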

Compound: CC(=O)N1CCOC[C@H](Oc2ccc(C(F)(F)F)cc2)C1
- cytotoxicity at 10 µM: 2.65%

Compound: Cc1cc2nc(CO[C@H]3CN(C4CCC4)C[C@H]3F)[nH]c2cc1C
- cytotoxicity at 10 µM: 1.56%

Compound: COCCCNc1c(-c2ccc(C)cc2)c(=O)c1=O
- cytotoxicity at 10 µM: 12.5%

Compound: CC(=O)c1cn(CC(=O)N[C@H](C(=O)O)C(C)C)c2ccccc12
- cytotoxicity at 10 µM: -7.06%

Compound: COCCc1nnc(NC(=O)Cc2ccccc2Cl)o1
- cytotoxicity at 10 µM: -6.95%

Compound: CN(C)CCO[C@@H]1CC[C@H]2[C@H]1OCCN2C(=O)c1ccccc1F
- cytotoxicity at 10 µM: 2.25%

Compound: Cc1cc2nc(SCC(=O)N3CCCCC3)n(C)c(=O)c2[nH]1
- cytotoxicity at 10 µM: 5.56%

Compound: C[C@H](NC(=O)Cc1csc(-c2cccc(Cl)c2)n1)C(=O)O
- cytotoxicity at 10 µM: 1.25%

Compound: O=C(CSc1ccccn1)NCc1ccc2c(c1)CCC(=O)N2
- cytotoxicity at 10 µM: 20%

Compound: Cc1cccc2c1cnn2CCCNC(=O)c1ccnn1C
- cytotoxicity at 10 µM: 13.4%

Compound: Cc1nn(C)c(C)c1-c1ccc(=O)n(C(C)C(=O)NC2CCCC2)n1 (stereo not drawn)
- cytotoxicity at 10 µM: 5.97%

Compound: Cc1ccc(CC2COCCN(Cc3ccccc3)C2)nc1 (stereo not drawn)
- cytotoxicity at 10 µM: 8.3%

Compound: COc1ccc(C2CNCCN2C(=O)c2cccc3cccnc23)cc1 (stereo not drawn)
- cytotoxicity at 10 µM: -4.48%

Compound: CNc1ncc(C(=O)N2CCOC(C(=O)N3CCCCCC3)C2)cn1 (stereo not drawn)
- cytotoxicity at 10 µM: -8.29%

Compound: CN(C(=O)c1ccn(C)n1)[C@@H]1CCC[C@@H](Oc2ccccc2)[C@@H]1O
- cytotoxicity at 10 µM: -10.3%

Compound: O=C(c1ccno1)N1CCCC(c2ncncc2-c2ccncc2)C1 (stereo not drawn)
- cytotoxicity at 10 µM: -19.9%

Compound: O=C(c1ccncc1)N1CCCC(c2cc(C(F)F)n3ncnc3n2)C1 (stereo not drawn)
- cytotoxicity at 10 µM: -4.45%

Compound: Cn1ccnc1CN1CCOC(C)(C(=O)N2CCOCC2)C1 (stereo not drawn)
- cytotoxicity at 10 µM: 1.27%

Compound: Oc1nc(N2CCOCC2)nc2c1CCN(Cc1ccccc1)CC2
- cytotoxicity at 10 µM: -4.03%

Compound: CCc1nc2ccccc2c(=O)n1CC1(O)CCN(C(=O)C(C)C)CC1
- cytotoxicity at 10 µM: -24.3%

Compound: CC(C)N1CCC(Cc2cncc(-c3cc(F)ccc3C(=O)O)n2)C1 (stereo not drawn)
- cytotoxicity at 10 µM: -6.88%

Compound: COc1cc(CN2C[C@H](OC)[C@]3(CCCO3)C2)ccc1F
- cytotoxicity at 10 µM: -7.61%

Compound: COCCN(Cc1ccccn1)C(=O)CC1OCCc2sccc21 (stereo not drawn)
- cytotoxicity at 10 µM: -54.8%

Compound: Cc1cnn(CC(C)NCC(=O)NC2CCOCC2)c1 (stereo not drawn)
- cytotoxicity at 10 µM: 15.6%

Compound: N#Cc1c(CN2CCCC2Cn2cccn2)cn2ccccc12 (stereo not drawn)
- cytotoxicity at 10 µM: -4.67%

Compound: CC(C)OCCC(=O)NS(=O)(=O)N1CCOc2ccccc21
- cytotoxicity at 10 µM: -0.955%

Compound: CN(Cc1cc(Cl)cc2cccnc12)CC1CCN(CCO)CC1
- cytotoxicity at 10 µM: -5.2%

Compound: CNC(=O)NCC(=O)N(C)C(c1ccc(Cl)cc1)c1cccnc1 (stereo not drawn)
- cytotoxicity at 10 µM: 9.61%

Compound: O=C(NCC[S+]([O-])Cc1ccccc1)c1ccc2[nH]c(=O)[nH]c2c1 (stereo not drawn)
- cytotoxicity at 10 µM: 6.11%

Compound: COCCCC(=O)Nc1cccnc1N1CCCCC1
- cytotoxicity at 10 µM: -6.34%

Compound: Cc1nc(C)c(C(=O)N2CCCc3c(F)cccc32)o1
- cytotoxicity at 10 µM: -6.75%

Compound: Cc1occc1C(=O)N1CCOC2(CCCC2)C1
- cytotoxicity at 10 µM: -10.9%

Compound: CN(Cc1cnn(C)c1)S(=O)(=O)N1CCc2ccccc2C1
- cytotoxicity at 10 µM: -6.47%

Compound: Cc1n[nH]c(C2CN(C(=O)c3csnn3)CCO2)n1 (stereo not drawn)
- cytotoxicity at 10 µM: 2.74%

Compound: CNC(=O)C(C)(C)CNC(=O)Nc1ccc(C)cn1
- cytotoxicity at 10 µM: 0.973%

Compound: CC(C)N(C)C(=O)c1ccc(Cl)c(NC(=O)CCN2C(=O)CCC2=O)c1
- cytotoxicity at 10 µM: -2.63%

Compound: Cc1ccccc1S(=O)(=O)NC(=O)C1(c2ccccc2)CCC1
- cytotoxicity at 10 µM: -6.9%

Compound: Cc1cc(C(=O)N2CCN(Cn3cc(Cl)cn3)CC2)c(C)o1
- cytotoxicity at 10 µM: 10.9%

Compound: CCS(=O)(=O)NC(C(=O)NC)c1ccc(F)c(F)c1 (stereo not drawn)
- cytotoxicity at 10 µM: -9.06%

Compound: N#Cc1cc(NC(=O)c2ccsc2)ccc1N1CCC(O)CC1
- cytotoxicity at 10 µM: 4.77%

Compound: c1cnnc(N2CCCC2CNCc2nc3ccccc3o2)c1 (stereo not drawn)
- cytotoxicity at 10 µM: -10.9%

Compound: Cc1cnc(C(=O)N2CCCN(Cc3csc(C)n3)CC2)cn1
- cytotoxicity at 10 µM: -16%

Compound: C[C@@H]1CN(C(=O)c2ccsc2)C[C@]12CCN(c1ccsc1)C2=O
- cytotoxicity at 10 µM: 1.88%

Compound: CC(C)Nc1nc2c(s1)C(=O)CN(C)C2
- cytotoxicity at 10 µM: -9.77%

Compound: CC(C)CC(=O)N1CC(=O)c2sc(NCCc3ccccc3)nc2C1
- cytotoxicity at 10 µM: -0.501%

Compound: CCCc1ccc(CN2CCC3(CCC(=O)N(CCCOC)C3)CC2)o1
- cytotoxicity at 10 µM: -1.53%

Compound: O=C(c1cccc(C2CCNC2)c1)N1CCC(N2CCC(O)CC2)CC1 (stereo not drawn)
- cytotoxicity at 10 µM: 2.18%

Compound: O=C(c1ccc(-n2cnnc2)cc1Cl)N1CCCC2(CCNC2)C1 (stereo not drawn)
- cytotoxicity at 10 µM: -5.32%

Compound: O=C(c1ccccn1)C1CCCN(c2nccc(CCC(F)(F)F)n2)C1 (stereo not drawn)
- cytotoxicity at 10 µM: -4.27%

Compound: CCc1cc(CN(C)C(=O)c2cnc3c(c2)nc(N)n3CC)on1
- cytotoxicity at 10 µM: 1.3%

Compound: CCc1cc(N2CCC(N[C@@H]3CS(=O)(=O)C[C@H]3O)CC2)nc(N(C)C)n1
- cytotoxicity at 10 µM: -0.157%

Compound: CC(C)C1CN(Cc2nccn2C(C)C)CCC(=O)N1CC1CC1 (stereo not drawn)
- cytotoxicity at 10 µM: -11%

Compound: CC(C)Oc1cccc(Cc2nc3c([nH]2)CCCNC3=O)c1
- cytotoxicity at 10 µM: -12.9%

Compound: CCCc1cc(CNC2CCN(c3nc(C)cc(C)n3)CC2)on1
- cytotoxicity at 10 µM: 7.51%

Compound: Cc1nn(CCC(=O)NC(C(=O)O)c2c(C)n[nH]c2C)c(C)c1C (stereo not drawn)
- cytotoxicity at 10 µM: -2.72%

Compound: CC(C)[C@H]1COC(=O)N1Cc1nccn1C1CC1
- cytotoxicity at 10 µM: -15.4%

Compound: Cn1ccnc1CN(CCO)C(=O)C1CCN(C(=O)C2CC2)CC1
- cytotoxicity at 10 µM: 2.55%

Compound: CC(=O)N1CCc2[nH]cnc2C12CCN(C(=O)CCn1cccn1)CC2
- cytotoxicity at 10 µM: 5.71%

Compound: Cc1cc(C)c2c(NC(C)c3nncn3C3CCCC3)ncnc2n1 (stereo not drawn)
- cytotoxicity at 10 µM: 5.01%

Compound: COCC1CCN(C(C(=O)O)c2c(F)cccc2OC(C)C)CC1 (stereo not drawn)
- cytotoxicity at 10 µM: 0.515%

Compound: OCC1(Cc2ccc(F)cc2F)CCCN(Cc2ccncc2)C1 (stereo not drawn)
- cytotoxicity at 10 µM: -3.44%

Compound: CCCSc1ncc(-c2nccn2CCO)cn1
- cytotoxicity at 10 µM: -12.9%

Compound: COc1cc(N2CCN(Cc3ccc(C)o3)C(CCO)C2)nc(N)n1 (stereo not drawn)
- cytotoxicity at 10 µM: 2.8%

Compound: CCc1cc(NCCNc2cccnc2)n2nccc2n1
- cytotoxicity at 10 µM: -11.9%

Compound: CN(CCc1ccccc1)Cc1cc(C(=O)N2CCCC2(C)C)no1
- cytotoxicity at 10 µM: -9.18%

Compound: Cc1ccsc1CN(CCN(C)C)Cc1ccccn1
- cytotoxicity at 10 µM: -16.1%

Compound: CCc1c(C)sc(NC(=O)CN2CCN(CC)CC2)c1C(=O)OC
- cytotoxicity at 10 µM: -11.1%

Compound: O=C1CCC(=O)N1c1nn(Cc2ccccc2)cc1Cl
- cytotoxicity at 10 µM: -14.4%

Compound: Fc1ccc(CCN2CCC(c3nnc(-c4cccnc4)o3)CC2)cc1
- cytotoxicity at 10 µM: 6.59%

Compound: OC1CCCN(Cc2c(-c3ccco3)[nH]c3ncccc23)C1 (stereo not drawn)
- cytotoxicity at 10 µM: -5.87%

Compound: Cc1ncsc1-c1nnc(C2CCN(Cc3ccc(F)cc3)CC2)o1
- cytotoxicity at 10 µM: 3.52%

Compound: CN1CCN(c2cc(CNC(=O)c3cnccn3)ccn2)CC1
- cytotoxicity at 10 µM: -8.92%

Compound: Cc1cc(CN2CCCC(Cn3cncn3)C2)on1 (stereo not drawn)
- cytotoxicity at 10 µM: -25.2%

Compound: Cc1n[nH]c(C2CN(CCc3cccs3)CCO2)n1 (stereo not drawn)
- cytotoxicity at 10 µM: -15.8%

Compound: CCCc1n[nH]c(C2CN(C(=O)c3ccnc(C4CC4)n3)CCO2)n1 (stereo not drawn)
- cytotoxicity at 10 µM: -7.49%

Compound: Cc1nn(C)c(C)c1C1CCCN1C(=O)c1cnc2n[nH]c(C)c2c1 (stereo not drawn)
- cytotoxicity at 10 µM: -8.38%

Compound: CCc1nc(C2CCCN2C(=O)CCNS(C)(=O)=O)no1 (stereo not drawn)
- cytotoxicity at 10 µM: -1.77%

Compound: CC(NC(=O)CCc1cccs1)c1nnc2n1CCC2 (stereo not drawn)
- cytotoxicity at 10 µM: -4.22%

Compound: Cc1ccc(N2CCCN(C(=O)CC3CCCO3)CC2)nn1 (stereo not drawn)
- cytotoxicity at 10 µM: -3.68%

Compound: CC(C)Nc1nc(N2CCCC2)nc2c1CCN(S(C)(=O)=O)CC2
- cytotoxicity at 10 µM: 6.43%

Compound: Cn1ncc2c1CCCC2NCc1ccc(Br)s1 (stereo not drawn)
- cytotoxicity at 10 µM: -4.41%

Compound: Cc1ccc(CN2CCc3ncc(CNS(C)(=O)=O)n3CC2)o1
- cytotoxicity at 10 µM: -9.9%

Compound: COc1ccc(-c2cc(CN)nc3ccnn23)cc1
- cytotoxicity at 10 µM: -5.75%
